Screening data: PubChem, several laboratories
MC4R barr agon: activates human MC4R beta-arrestin recruitment; P32245; U2OS MC4R beta-arrestin complementation, luminescence; percent of melanotan II response, DMSO zero; 0.98% of 360,000 active; activation, % at 8.9 µM;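 active means activation above a per-plate cutoff, the mean activation of sample wells on that plate plus 3 SD, cut at about 8% in these data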
Target sequence (P32245 whole entry, looked up): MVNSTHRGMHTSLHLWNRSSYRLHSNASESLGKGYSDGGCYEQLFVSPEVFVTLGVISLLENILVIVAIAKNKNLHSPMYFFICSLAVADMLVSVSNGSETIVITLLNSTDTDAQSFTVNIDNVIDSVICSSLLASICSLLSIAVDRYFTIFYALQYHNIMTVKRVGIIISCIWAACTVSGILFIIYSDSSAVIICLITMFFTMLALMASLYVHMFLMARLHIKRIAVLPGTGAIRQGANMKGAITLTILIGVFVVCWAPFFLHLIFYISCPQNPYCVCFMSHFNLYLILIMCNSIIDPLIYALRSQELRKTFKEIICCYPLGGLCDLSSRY
NTR1 ag: agonists of human neurotensin receptor NTR1; NTR1-U2OS beta-arrestin-GFP spot imaging, agonist mode; activation, % at 20 µM; 0.17% of 330,000 active; AID 493036; P30989;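 active means activation at or above 40% of the spot to cytoplasm intensity ratio, with at least 20 cells analyzed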
TbMetRS inhib: Trypanosoma brucei MetRS inhibition; inhibition, % at 11.9 µM; AID 624268; 0.4% of 360,000 active; purified T. brucei MetRS, ATP depletion, Kinase-Glo luminescence;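 active means inhibition above a per-plate cutoff of the control wells' mean inhibition plus 3 SD, cut at about 5.5% in these data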
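Assay system: T. brucei methionyl-tRNA synthetase, purified | Medium: HEPES buffer with MgCl2, KCl, DTT, spermine, BSA, pyrophosphatase | Compound: 11.9 µM single point | Incubation: 15 min enzyme-compound preincubation, 2 h reaction, 10 min detection, 25 °C | Measured by: Kinase-Glo luciferase luminescence reporting remaining unconsumed ATP | Measure: % inhibition normalized to control-well medians | Replication: Singlicate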
H9c2 TAG inh: reduces triacylglycerol accumulation in H9c2 cells; Nile Red lipid (TAG) fluorescence; cells loaded with 200 µM oleic acid; inhibition, % at 12.5 µM; 0.66% of 230,000 active;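 active means pattern-corrected inhibition of lipid staining of at least 50% with the nuclear-stain viability signal not falling by more than 50%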
MC4R antag cAMP: blocks human MC4R cAMP signaling | MC4R-expressing cells, MTII-stimulated cAMP, LANCE TR-FRET | inhibition, % at 6.5 µM | 0.48% of 360,000 active | AID 540295;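 active means inhibition above its plate's cutoff, the mean of tested wells on that plate plus 3 SD, cut at about 29% in these data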
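System – human MC4R-expressing U2OS cells · Also added – Melanotan II · Dosing – one concentration, 6.5 µM nominal · Timing – 30-min compound, 1-h challenge, 1-h detection, room temperature · Measured by – Eu-cAMP/anti-cAMP TR-FRET, emission 671 nm · Replicates – singlicate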
aDG glyco up: increases alpha dystroglycan glycosylation | Pro5-aDG cells, alpha-DG glycosylation AlphaScreen (IIH6); 0% Pro5, 100% B10-LARGE cell signal | activation, % at 10 µM | 0.22% of 360,000 active | AID 624168;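 active means activation of at least 8% versus controls, or a plate z-score of at least 8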;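 further: Pro5 are CHO cells carrying HIG-tagged alpha-DG that lacks glycosylation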
Tb MetRS conf: confirmation of Trypanosoma brucei MetRS inhibitors; 93% of 1,400 active; AID 624412; shares compounds with TbMetRS inhib; inhibition, % at 11.9 µM; T. brucei MetRS enzyme, luminescence (ATP depletion); in the data active means inhibition above about 7%
Jurkat cytotox: counter-screen for T. brucei MetRS inhibitors: Jurkat cell cytotoxicity; 12% of 1,400 active; inhibition, % at 8.3 µM; shares compounds with TbMetRS inhib; Jurkat cells viability, ATP luminescence; in the data active means inhibition above about 15%
Tb MetRS inh FP: orthogonal test for Trypanosoma brucei MetRS inhibitors; purified T. brucei MetRS, fluorescence polarization; 44% of 1,400 active; shares compounds with TbMetRS inhib; inhibition, % at 11.9 µM; in the data active means inhibition above about 17%
A number is an active result; n = inactive; x = not tested or not shown. Most compounds without a hit are left out; they make up all but 2.4% or so of the library.

SMILES	MC4R barr agon	NTR1 ag	TbMetRS inhib	H9c2 TAG inh	MC4R antag cAMP	aDG glyco up	Tb MetRS conf	Jurkat cytotox	Tb MetRS inh FP
Cn1nnc2c[n+](CC(=O)c3ccc4ccccc4c3)cc(Br)c21	n	n	n	n	n	n	x	x	x
Cc1ccc(NC(=O)CN(C)C(=O)Cc2ccc(Cl)cc2Cl)cc1	n	n	53.8	x	n	n	66.9	n	42.0
CO[C@@H]1CN(C)C(=O)c2cc(NC(=O)Nc3cc(F)ccc3F)ccc2OC[C@H](C)N(C(=O)c2cnccn2)C[C@@H]1C	x	x	6.2	x	x	n	14	n	n
COc1ccc(C2CC(c3ccc4ccccc4c3)=NN2C(=O)CN2CCC(C(N)=O)CC2)cc1 (configuration not stated)	n	n	n	n	n	n	x	x	x
CN(CC(=O)Nc1ccc(Cl)cc1)C(=O)CCc1c[nH]c2ccccc12	n	n	33.8	x	n	n	54.5	n	23.0
O=C(NCc1nc2ccccc2[nH]1)c1ccc(S(=O)(=O)N2CCOCC2)cc1	n	n	11.8	n	n	n	21.0	n	n
O=C(Cc1ccccc1)N/N=C/c1cccn1-c1ccc([N+](=O)[O-])cc1	n	n	13	x	n	n	34	n	n
COc1cc(CCN(C(=O)c2cc3ccccc3[nH]2)C(c2ccccn2)c2nc3ccccc3[nH]2)cc(OC)c1 (configuration not stated)	x	x	n	x	x	n	x	x	x
Cc1cc(C)cc(NC(=O)CCCSc2nc3ccccc3[nH]2)c1	n	n	11	n	n	n	22	n	n
O=C(CC1SC(=Nc2ccccc2)N(Cc2ccccn2)C1=O)Nc1ccc(Br)cc1 (configuration not stated)	n	n	19	x	n	n	38	n	n
O=C(NCCCCc1ccccc1)Nc1ccc(F)cc1	n	n	15	x	n	n	32	n	21
O=C(Nc1cc(C(F)(F)F)ccc1N1CCOCC1)c1ccccc1	n	n	n	n	n	n	x	x	x
O=C(NCc1nc2ccccc2[nH]1)c1ccc([N+](=O)[O-])cc1	n	n	52.2	n	n	n	74.5	n	39.5
Cc1[nH]c2ccccc2c1/C=N/NC(=O)c1cccc([N+](=O)[O-])c1	n	n	n	x	n	n	x	x	x
CNC(=O)C1CN(C(=O)c2nn(Cc3ccccc3)c(=O)c3ccccc23)c2ccccc2O1 (configuration not stated)	n	x	n	n	n	n	x	x	x
CC(C(=O)Nc1ccc(O)cc1)c1cccc(C(=O)c2ccccc2)c1 (configuration not stated)	n	n	21.8	x	n	n	30.1	18.8	31.3
CCN1C(=O)C(CC(=O)Nc2ccc(OC)cc2)N(CCc2ccccc2)C1=S (configuration not stated)	n	n	43.3	n	n	n	40.2	n	25.4
COc1ccc(CCC2=NCCN2C(CC(C)C)c2nc3ccccc3[nH]2)cc1 (configuration not stated)	x	x	12.4	x	x	n	19.9	n	n
CCOC(=O)C1(C)CCCN(C(=O)c2cccc(C#N)c2)C1 (configuration not stated)	n	x	n	n	n	n	x	x	x
CCOc1ncccc1C(=O)OCC(=O)Nc1cccc(C(C)=O)c1	n	n	n	x	n	n	x	x	x
COc1ccc(/C=N/NC(=O)CCn2c3ccccc3c3ccccc32)cc1O	n	n	n	x	n	n	x	x	x
CCOC(=O)[C@]12CCC=C1N(Cc1ccc3c(c1)OCO3)C(=O)[C@H](CC(=O)NCCc1ccccc1OC)C2	x	x	n	x	x	n	x	x	x
CCO[C@@H]1OC(C(=O)NCc2nc3ccccc3[nH]2)=C[C@H](C(C)(C)C)[C@H]1CCCO	n	n	6.4	n	n	n	32.9	71.3	n
COc1cccc(C2c3[nH]c4ccccc4c3C[C@H]3C(=O)N(C)CC(=O)N23)c1 (some centres not stated)	n	n	16	x	n	n	31	n	n
O=C(c1cnccn1)N1CCc2c([nH]c3ccccc23)C1c1cccc(Cl)c1 (configuration not stated)	n	n	7.0	x	n	n	10	n	n
SMILES	MC4R barr agon	NTR1 ag	TbMetRS inhib	H9c2 TAG inh	MC4R antag cAMP	aDG glyco up	Tb MetRS conf	Jurkat cytotox	Tb MetRS inh FP
COc1cc(F)ccc1-c1csc(C(C)(NC(C)=O)c2ccccc2)n1 (configuration not stated)	n	x	n	n	n	n	x	x	x
O=C(C[C@@H]1C=C[C@@H](NC(=O)C2CC2)[C@@H](CO)O1)NCc1ccccc1Cl	x	x	n	x	x	n	x	x	x
CCC(=O)c1c[nH]c(C(=O)NCc2cccc(C(F)(F)F)c2)c1	n	n	6.0	x	n	n	11.7	n	n
O=C(C/C=N\OCc1ccc([N+](=O)[O-])cc1)Nc1ccc(Br)cc1	n	n	83.2	n	n	n	101.4	n	90.8
CCCCCCOC(=O)CCc1c(C)nc(N)[nH]c1=O	n	n	n	n	n	n	x	x	x
CCc1nc2ccc(C(=O)NCc3ccccc3OC)cn2c1N(CC)Cc1cccc(Br)c1	n	x	n	n	n	n	x	x	x
COc1ccc(C(=O)OCC(=O)NC(C)CCc2ccccc2)cc1 (configuration not stated)	n	n	n	x	n	n	x	x	x
Cc1[nH]c2ccccc2c1/C=N/Nc1ccc([N+](=O)[O-])cc1	n	x	9.6	x	n	n	12.2	n	71.0
Nc1nc(Nc2cccc(F)c2)nc2ccccc12	n	n	23.9	n	n	n	34.3	n	19.5
COc1ccc(/C=N/Nc2nc3ccccc3[nH]2)cc1OC	n	n	8.5	x	n	n	11.7	n	31.0
COc1ccc(C2=Nc3ccccc3N(C(=O)c3ccncc3)C2C(=O)NC(C)(C)C)cc1 (configuration not stated)	x	x	n	x	x	n	x	x	x
CC(C)(C)NC(=O)Cn1c(=O)oc2cc(S(=O)(=O)N3CCc4ccccc43)ccc21	n	n	n	n	n	n	x	x	x
COC(=O)c1ccc(OC(=O)CS(=O)c2ccccc2[N+](=O)[O-])cc1 (configuration not stated)	n	n	n	x	n	n	x	x	x
Cc1ccc(Nc2cc(C)nc(N3CCOCC3)n2)cc1	n	n	n	n	n	n	x	x	x
C/C(=N\Nc1ncc(Cl)cc1Cl)c1ccc(OC(F)F)cc1	n	n	n	x	n	n	x	x	x
Cc1ccc2c(COC(=O)c3ccccc3Cl)cc(=O)oc2c1	n	n	n	x	n	n	x	x	x
O=C(COC(=O)CCCOc1ccc(Cl)cc1Cl)Nc1cccc(Cl)c1	n	n	31.4	x	n	n	44.9	n	48.9
COc1cccc(S(=O)(=O)N2C[C@H](O)COC[C@H]3O[C@@H](CC(=O)N4CCN(C)CC4)CC[C@@H]32)c1	x	x	n	x	x	n	x	x	x
